These results are taken from ChEMBL document CHEMBL4382248, “Optimization of a 1,3,4-oxadiazole series for inhibition of Ca2+/calmodulin-stimulated activity of adenylyl cyclases 1 and 8 for the treatment of chronic pain” (Eur J Med Chem, 2019).

By inhibition is commonly meant how much of the control response was suppressed. For orientation: pIC50 means the IC50 on a negative log10 scale, so that one unit is a factor of ten.

Structures are written as SMILES. pIC50: −log10 of the molar value. The source made the active and inactive calls. The rule behind the calls is not given here.

Data set [1] deals with T1, Adenylate cyclase type 1 (Homo sapiens, UniProt Q08828). Nature of the data set: Inhibition of human AC1 expressed in HEK293 cells assessed as decrease in A23187-stimulated cAMP accumulation at 30 uM preincubated for 30 mins followed by A23187 stimulation and measured after 1 hr by fluorescence assay relative to control. The format is cell-based. Put shortly:
(§1)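 HEK cells stably expressing AC1 or AC8; Ca2+/calmodulin-stimulated cAMP accumulation measured. Dose-response curves began at 30 µM. […] Values are the mean and SEM of three independent experiments.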
Target sequence in this assay (Q08828 whole entry, looked up): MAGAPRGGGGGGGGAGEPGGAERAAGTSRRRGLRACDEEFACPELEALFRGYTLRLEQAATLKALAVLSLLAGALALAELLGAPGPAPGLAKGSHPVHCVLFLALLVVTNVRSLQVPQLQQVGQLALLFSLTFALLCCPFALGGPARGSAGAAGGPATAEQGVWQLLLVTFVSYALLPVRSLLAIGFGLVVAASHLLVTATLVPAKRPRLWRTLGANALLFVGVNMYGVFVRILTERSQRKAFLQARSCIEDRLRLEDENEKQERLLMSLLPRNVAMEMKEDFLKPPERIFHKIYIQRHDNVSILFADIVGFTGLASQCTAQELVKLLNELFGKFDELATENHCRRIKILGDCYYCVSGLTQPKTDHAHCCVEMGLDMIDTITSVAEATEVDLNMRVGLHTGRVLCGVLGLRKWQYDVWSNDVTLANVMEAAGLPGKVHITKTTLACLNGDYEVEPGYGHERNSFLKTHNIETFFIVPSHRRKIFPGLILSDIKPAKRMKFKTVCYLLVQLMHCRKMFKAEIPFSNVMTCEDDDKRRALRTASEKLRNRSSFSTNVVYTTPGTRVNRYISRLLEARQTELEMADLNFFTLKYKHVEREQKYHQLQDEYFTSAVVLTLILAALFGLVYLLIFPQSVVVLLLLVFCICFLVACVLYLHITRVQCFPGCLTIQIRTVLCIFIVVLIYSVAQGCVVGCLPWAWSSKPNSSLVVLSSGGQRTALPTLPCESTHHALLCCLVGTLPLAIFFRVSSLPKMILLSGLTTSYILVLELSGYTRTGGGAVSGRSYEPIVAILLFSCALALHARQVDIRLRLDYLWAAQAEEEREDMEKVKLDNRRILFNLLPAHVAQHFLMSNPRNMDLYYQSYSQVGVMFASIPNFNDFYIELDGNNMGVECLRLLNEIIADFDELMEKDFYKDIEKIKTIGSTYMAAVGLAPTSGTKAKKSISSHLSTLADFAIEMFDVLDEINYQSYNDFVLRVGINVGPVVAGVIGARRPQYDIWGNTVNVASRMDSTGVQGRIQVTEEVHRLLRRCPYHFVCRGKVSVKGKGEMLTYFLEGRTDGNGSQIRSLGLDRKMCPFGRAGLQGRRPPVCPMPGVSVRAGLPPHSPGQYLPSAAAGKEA

A short description of data set [2]: (§2) Cytotoxicity against HEK293 cells expressing human AC1 at 30 uM preincubated for 30 mins followed by A23187 stimulation and measured after 1 hr by CellTiter-Glo luminescent cell viability assay relative to control. As to conditions: HEK293 cells expressing human AC1, read-out: Activity. The format is cell-based. The method in brief: (§3)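 Cytotoxicity in HEK lines stably expressing AC1 or AC8: single 30 µM dose, 90 min incubation. Viability was read by luminescent ATP reporter as % of DMSO-treated (100%) and Triton-X-treated (0%) controls.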

In data set [3] the target is T2, Adenylate cyclase type 8 (Homo sapiens, UniProt P40145). Nature of the data set: Inhibition of human AC8 expressed in HEK293 cells assessed as decrease in A23187-stimulated cAMP accumulation at 30 uM preincubated for 30 mins followed by A23187 stimulation and measured after 1 hr by fluorescence assay relative to control. The format is cell-based. The method in brief: as §1
In general terms: Changes in cAMP serve as a functional read-out for many G protein-coupled receptors.

Data set [4] addresses T1, Adenylate cyclase type 1. Nature of the data set: Inhibition of human AC1 expressed in HEK293 AC3/AC6 deficit cells assessed as decrease in forskolin-stimulated cAMP accumulation preincubated for 30 mins followed by forskolin stimulation and measured after 1 hr by fluorescence assay. The format is cell-based. Put shortly: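 HEK cells lacking AC3/AC6 were transiently transfected with AC1. Cells were incubated with test compounds in the presence of forskolin at 3, 10 or 30 µM, and cAMP accumulation was measured.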
Target sequence in this assay (Q08828 whole entry, looked up): as above

Data set [5] concerns the target Adenylate cyclase type 2 (Homo sapiens) (UniProt Q08462). The data set can be described thus: Inhibition of human AC2 expressed in HEK293 cells assessed as PMA-stimulated cAMP accumulation at 30 uM preincubated for 30 mins followed by PMA stimulation and measured after 1 hr by fluorescence assay relative to control. On the set-up: scale not given: the % may be the effect or the level left. The format is cell-based. Put shortly:
(§4)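 Group 2 AC2 (PKC-stimulated) or group 3 AC (forskolin-stimulated) cells were exposed to a single 30 µM dose (n = 3). cAMP activity was normalized to DMSO controls set as 100%.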

The species named for data set [6] is Homo sapiens. The data set can be described thus: Selectivity ratio of IC50 for human AC8 expressed in HEK293 cells to IC50 for human AC1 expressed in HEK293 cells. The format is cell-based.
Data set [7] has as its target Adenylate cyclase type 5 (Homo sapiens) (UniProt O95622). Nature of the data set: Inhibition of human AC5 expressed in HEK293 cells assessed as forskolin-stimulated cAMP accumulation at 30 uM preincubated for 30 mins followed by forskolin stimulation and measured after 1 hr by fluorescence assay relative to control. The format is cell-based. More on the design: scale not given: the % may be the effect or the level left. Put shortly:
as §4

Data set [8] has as its target T1, Adenylate cyclase type 1. Nature of the data set: Inhibition of human AC1 expressed in HEK293 cells assessed as decrease in A23187-stimulated cAMP accumulation preincubated for 30 mins followed by A23187 stimulation and measured after 1 hr by fluorescence assay. The format is cell-based. Put shortly:
as §1
Target sequence in this assay (Q08828 whole entry): as the sequence (Q08828 whole entry, looked up) above

Data set [9] has as its system HEK293. The description is as §2. The format is cell-based. As to conditions: hek293, 1 h, 30 µM. The method in brief:
as §3

In data set [10] the target is T2, Adenylate cyclase type 8. Nature of the data set: Inhibition of human AC8 expressed in HEK293 cells assessed as decrease in A23187-stimulated cAMP accumulation preincubated for 30 mins followed by A23187 stimulation and measured after 1 hr by fluorescence assay. The format is cell-based. The method in brief:
as §1

Data set [11] has as its target T1, Adenylate cyclase type 1. Nature of the data set: Inhibition of AC1 (unknown origin) expressed in HEK cells assessed as decrease in A23187-stimulated cAMP accumulation preincubated for 30 mins followed by A23187 stimulation and measured after 1 hr. The format is cell-based. Put shortly:
as §1
Target sequence in this assay (Q08828 whole entry): as the sequence (Q08828 whole entry, looked up) above

Data set [12] relates to Mus musculus. Nature of the data set: Analgesic activity in C57BL/6 mouse model of CFA-induced inflammatory pain model assessed as reduction in mechanical sensitivity in ipsilateral paw at 5 mg/kg, ip measured after 1 day post dose by von Frey filament test based modified up-and-down technique. The format is functional, organism-based.
Data set [13] relates to Mus musculus. The data set can be described thus: Analgesic activity in C57BL/6 mouse model of CFA-induced inflammatory pain model assessed as reduction in mechanical sensitivity in ipsilateral paw at 5 mg/kg, ip measured after 30 mins post dose by von Frey filament test based modified up-and-down technique. The format is functional, organism-based. The method in brief: (§5)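 Male C57BL/6 mice (n=7) received CFA in the ipsilateral hind paw. On day 2, after baseline hypersensitivity was measured, they were given vehicle or 5 mg/kg i.p. Mechanical sensitivity of ipsilateral and contralateral paws was recorded 30 min after injection. Analysis used two-way repeated-measures ANOVA with Bonferroni test.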

Data set [14] deals with Mus musculus. The data set can be described thus: Effect on mechanical sensitivity in contralateral pa in C57BL/6 mouse model of CFA-induced inflammatory pain model at 5 mg/kg, ip measured after 30 mins post dose by von Frey filament test based modified up-and-down technique. The format is ADME, organism-based. The conditions noted are these: in vivo, 0.5 h. Put shortly: as §5

Sequence of Adenylate cyclase type 2 (Homo sapiens) (Q08462 whole entry): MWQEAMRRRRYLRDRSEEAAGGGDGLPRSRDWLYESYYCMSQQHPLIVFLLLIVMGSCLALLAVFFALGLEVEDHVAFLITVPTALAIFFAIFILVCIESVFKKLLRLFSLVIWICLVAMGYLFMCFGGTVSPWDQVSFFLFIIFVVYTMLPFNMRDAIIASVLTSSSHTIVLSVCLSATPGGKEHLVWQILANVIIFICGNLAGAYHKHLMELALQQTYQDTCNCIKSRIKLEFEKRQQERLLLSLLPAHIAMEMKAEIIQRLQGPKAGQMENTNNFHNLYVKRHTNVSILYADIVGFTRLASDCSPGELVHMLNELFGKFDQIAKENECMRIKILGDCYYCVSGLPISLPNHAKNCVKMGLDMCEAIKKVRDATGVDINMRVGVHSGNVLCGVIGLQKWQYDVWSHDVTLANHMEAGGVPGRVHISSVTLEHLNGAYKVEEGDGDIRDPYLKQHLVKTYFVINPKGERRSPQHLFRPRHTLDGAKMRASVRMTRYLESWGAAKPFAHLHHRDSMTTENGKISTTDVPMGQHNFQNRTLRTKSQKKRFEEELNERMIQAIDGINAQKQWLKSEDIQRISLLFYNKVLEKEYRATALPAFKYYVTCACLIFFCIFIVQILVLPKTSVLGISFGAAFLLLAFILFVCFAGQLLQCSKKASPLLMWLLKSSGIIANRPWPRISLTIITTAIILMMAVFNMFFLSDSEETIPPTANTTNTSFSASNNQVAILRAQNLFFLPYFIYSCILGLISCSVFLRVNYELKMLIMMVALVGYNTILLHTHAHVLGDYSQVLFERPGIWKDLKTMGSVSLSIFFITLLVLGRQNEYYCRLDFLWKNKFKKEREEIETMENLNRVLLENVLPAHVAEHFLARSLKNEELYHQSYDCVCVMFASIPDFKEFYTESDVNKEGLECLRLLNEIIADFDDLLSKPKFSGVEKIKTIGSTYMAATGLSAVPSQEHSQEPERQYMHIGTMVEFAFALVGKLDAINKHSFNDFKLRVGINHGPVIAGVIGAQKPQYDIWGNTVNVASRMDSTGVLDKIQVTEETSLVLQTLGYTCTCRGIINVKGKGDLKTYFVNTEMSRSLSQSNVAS
T2 sequence (P40145 whole entry): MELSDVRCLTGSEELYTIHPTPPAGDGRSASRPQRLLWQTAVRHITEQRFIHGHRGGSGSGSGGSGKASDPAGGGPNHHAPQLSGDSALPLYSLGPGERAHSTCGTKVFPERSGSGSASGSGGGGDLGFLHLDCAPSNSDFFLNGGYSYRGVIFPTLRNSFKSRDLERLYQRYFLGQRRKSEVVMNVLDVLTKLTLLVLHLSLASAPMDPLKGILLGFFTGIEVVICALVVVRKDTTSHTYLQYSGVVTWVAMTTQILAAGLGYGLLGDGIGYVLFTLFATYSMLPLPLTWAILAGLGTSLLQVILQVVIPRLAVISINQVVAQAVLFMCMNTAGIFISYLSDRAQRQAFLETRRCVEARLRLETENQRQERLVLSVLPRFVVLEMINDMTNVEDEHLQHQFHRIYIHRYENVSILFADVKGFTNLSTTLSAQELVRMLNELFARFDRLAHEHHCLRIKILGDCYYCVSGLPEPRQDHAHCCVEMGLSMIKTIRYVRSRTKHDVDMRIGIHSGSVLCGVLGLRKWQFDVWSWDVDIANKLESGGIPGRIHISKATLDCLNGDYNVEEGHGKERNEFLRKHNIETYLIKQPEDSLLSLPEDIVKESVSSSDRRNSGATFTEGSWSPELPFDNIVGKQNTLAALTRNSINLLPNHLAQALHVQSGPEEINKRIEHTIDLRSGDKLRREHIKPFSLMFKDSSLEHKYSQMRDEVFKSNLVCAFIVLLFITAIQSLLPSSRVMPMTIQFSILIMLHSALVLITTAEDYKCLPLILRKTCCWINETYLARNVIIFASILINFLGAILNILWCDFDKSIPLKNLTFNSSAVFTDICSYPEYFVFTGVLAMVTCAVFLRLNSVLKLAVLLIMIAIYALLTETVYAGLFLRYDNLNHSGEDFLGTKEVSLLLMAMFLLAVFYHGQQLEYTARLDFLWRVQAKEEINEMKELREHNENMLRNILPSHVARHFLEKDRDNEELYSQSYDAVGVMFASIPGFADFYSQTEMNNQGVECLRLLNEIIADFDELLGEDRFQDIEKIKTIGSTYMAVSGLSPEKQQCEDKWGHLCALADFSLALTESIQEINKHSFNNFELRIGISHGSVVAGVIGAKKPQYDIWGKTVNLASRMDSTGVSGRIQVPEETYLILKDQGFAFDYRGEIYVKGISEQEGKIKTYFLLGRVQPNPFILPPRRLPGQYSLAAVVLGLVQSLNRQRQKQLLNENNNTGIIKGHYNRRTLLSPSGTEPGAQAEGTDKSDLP
Sequence of Adenylate cyclase type 5 (Homo sapiens) (O95622 whole entry, looked up): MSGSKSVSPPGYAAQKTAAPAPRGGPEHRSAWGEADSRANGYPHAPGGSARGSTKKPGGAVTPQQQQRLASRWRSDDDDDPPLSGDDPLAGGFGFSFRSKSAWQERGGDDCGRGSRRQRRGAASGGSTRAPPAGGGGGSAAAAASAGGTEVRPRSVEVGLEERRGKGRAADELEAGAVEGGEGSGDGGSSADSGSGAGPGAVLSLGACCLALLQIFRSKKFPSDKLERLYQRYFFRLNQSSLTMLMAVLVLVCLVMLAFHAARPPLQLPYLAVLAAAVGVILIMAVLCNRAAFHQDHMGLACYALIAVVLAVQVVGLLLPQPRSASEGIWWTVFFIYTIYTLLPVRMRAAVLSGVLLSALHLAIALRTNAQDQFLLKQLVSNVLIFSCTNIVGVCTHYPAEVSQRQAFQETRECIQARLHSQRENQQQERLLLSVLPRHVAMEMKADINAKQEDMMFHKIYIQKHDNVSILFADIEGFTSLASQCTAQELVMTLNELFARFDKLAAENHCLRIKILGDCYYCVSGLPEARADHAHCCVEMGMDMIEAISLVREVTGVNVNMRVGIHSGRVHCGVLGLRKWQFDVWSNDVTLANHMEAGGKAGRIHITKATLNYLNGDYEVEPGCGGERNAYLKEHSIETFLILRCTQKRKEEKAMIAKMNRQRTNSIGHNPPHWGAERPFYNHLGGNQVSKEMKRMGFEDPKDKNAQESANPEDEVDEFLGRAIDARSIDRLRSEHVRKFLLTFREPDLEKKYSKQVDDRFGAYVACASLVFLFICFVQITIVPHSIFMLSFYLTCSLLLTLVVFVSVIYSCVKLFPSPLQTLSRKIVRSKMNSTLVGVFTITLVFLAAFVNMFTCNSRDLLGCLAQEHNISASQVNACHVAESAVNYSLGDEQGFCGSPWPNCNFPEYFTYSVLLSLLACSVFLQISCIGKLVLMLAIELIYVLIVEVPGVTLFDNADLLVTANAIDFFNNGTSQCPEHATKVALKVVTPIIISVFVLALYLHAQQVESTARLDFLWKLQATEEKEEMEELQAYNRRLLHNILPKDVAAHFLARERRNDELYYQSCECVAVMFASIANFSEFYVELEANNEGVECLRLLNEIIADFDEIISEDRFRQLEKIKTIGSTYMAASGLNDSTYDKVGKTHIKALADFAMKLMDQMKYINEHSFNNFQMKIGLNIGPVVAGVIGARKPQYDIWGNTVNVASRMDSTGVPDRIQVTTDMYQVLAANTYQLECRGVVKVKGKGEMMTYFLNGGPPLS

`CC(C)Oc1ccc(C(=O)Nc2nnc(-c3ccco3)o2)cc1`: the inhibition in [1] is 39%; in data set [3], 21%. For the same compound, the viability at 1 h, 30 µM in data set [2] was determined as 58%.
Regarding `Nc1ncnc2c1NCN2C1CCCO1` (stereo not given), the inhibition result in [4] was “Dose-dependent effect”.
Regarding `Cc1ccc(C(=O)Nc2nnc(-c3ccc(F)cc3)o2)cc1`, the viability at 1 h, 30 µM in data set [2] was found to be 104%. Moreover, the inhibition in data set [3] turned out to be 31%. In addition, the values for the Activity in [5] and in data set [7] were 341% and 170%, respectively. Further, in data set [6], the Ratio IC50 is > 3.6.
In the case of `O=C(Nc1nnc(-c2ccccc2)o1)c1cccc(C(F)(F)F)c1`, the pIC50 in [8] is 4.89. In data set [9], this compound gave an Activity of 78%. Also, the inhibition in [3] was 23%. Also, in data set [6], the Ratio IC50 is > 2.3.
`O=C(Nc1nnc(-c2ccc(F)cc2)o1)c1cccc(-c2ccccc2)c1` showed an Activity in data set [9] of 71%. In data set [6], the Ratio IC50 was found to be 3.
Consider `O=C(Nc1nnc(-c2ccc3c(c2)OCCO3)o1)c1ccc(Br)cc1`, for which, in [2], the viability at 1 h, 30 µM was 121%. Also, the Activity is 198% in data set [5] and 159% in data set [7]. In [6], the Ratio IC50 was determined as 6.8.
In the case of `O=C(Nc1nnc(-c2ccc(F)cc2)o1)c1ccccc1F`, the inhibition turned out to be 12% in data set [1] and 13% in data set [3]. In addition, the viability at 1 h, 30 µM in data set [2] amounted to 87%.
Turning to `O=C(Nc1nnc(-c2ccc3c(c2)CCCC3)o1)c1ccc(Cl)cc1`, the pIC50 in data set [8] was 5.82; in data set [10] it was 5.44. In addition, the viability at 1 h, 30 µM in data set [2] was determined as 97%. In addition, the Ratio IC50 in [6] stood at 2.4.
As to `O=c1cc(C(Cl)(Cl)Cl)oc2ccc(Cl)cc12`, the pIC50 in data set [11] was 5.64.
Take `O=C(Nc1nnc(-c2ccco2)o1)c1ccccc1`: the inhibition in [1] came out at 20%; in data set [3], 28%. The Activity in data set [9] was found to be 73%.
For `Cc1ccc(C(=O)Nc2nnc(-c3ccc4c(c3)CCCC4)o2)cc1`, the viability at 1 h, 30 µM in data set [2] was in the range of 107 to 123%. Moreover, the Activity was found to be 275% in [5] and 139% in data set [7]. The Ratio IC50 in [6] fell in the range of 0.79 to 7.4.
With `Cc1cc(C(=O)Nc2nnc(-c3ccc(F)cc3)o2)cc(C(F)(F)F)c1`, the viability at 1 h, 30 µM in data set [2] is 102%. For the same compound, in [12], the result was inactive. Moreover, in data set [13], the outcome was Active. Moreover, in data set [6], the Ratio IC50 worked out at 2.9. Besides, the Activity result in data set [14] was “Non-Toxic”.
Turning to `O=C(Nc1nnc(C2CCCCC2)o1)c1ccccc1`, the pIC50 in data set [8] was 4.60. Moreover, the viability at 1 h, 30 µM in data set [2] is 87%. In addition, in data set [3], the inhibition turned out to be 2%.
Regarding `O=C(Nc1nnc(-c2ccc3c(c2)CCCC3)o1)c1cccc(C(F)(F)F)c1`, the viability at 1 h, 30 µM in [2] is 107 to 125%. Moreover, the Activity in data set [5] turned out to be 449%; in data set [7], 189%. For the same compound, the Ratio IC50 in data set [6] lay in the range of 4.9 to 9. For the same compound, the inhibition result in [4] is “Dose-dependent effect”.
In the case of `O=C(Nc1nnc(C2CCCCC2)o1)c1cccc(F)c1`, the pIC50 in data set [8] is 4.96. In [2], the viability at 1 h, 30 µM came to 87%. The inhibition in data set [3] stood at 11%.
Regarding `Cc1ccc(C(=O)Nc2nnc(-c3ccc4c(c3)OCCO4)o2)cc1`, the pIC50 in data set [8] is 4.92. The viability at 1 h, 30 µM in data set [2] is 98%. Moreover, the inhibition in [3] worked out at 25%. Further, the Activity in data set [5] is 218%; in data set [7] it was 194%.
With `O=C(Nc1nnc(-c2ccc3c(c2)CCCC3)o1)c1ccc(Br)cc1`, the viability at 1 h, 30 µM in [2] fell in the range of 113 to 115%. The figures for the Activity in data set [5] and in [7] were 160% and 215%, respectively. Further, the Ratio IC50 in data set [6] lay in the range of 2.23 to 4.5.
With `CC(C)Oc1ccc(C(=O)Nc2nnc(-c3ccccc3)o2)cc1`, the pIC50 in data set [8] was 5.27. Further, the viability at 1 h, 30 µM in [2] was 101%. In addition, the inhibition in data set [3] was 43%. The Ratio IC50 in data set [6] is > 5.5.
As to `O=C(Nc1nnc(C2CCCCC2)o1)c1ccc(F)cc1`, the pIC50 in data set [8] was 4.89. In addition, the viability at 1 h, 30 µM in data set [2] amounted to 95%. Moreover, the inhibition in data set [3] was found to be 7%.
Consider `COc1ccc(-c2nnc(NC(=O)c3cc(-c4cccs4)nc4ccccc34)o2)cc1`, for which the pIC50 in [8] is 5.34; in data set [10], 5.25. Besides, the viability at 1 h, 30 µM in data set [2] is 118%. The Ratio IC50 in [6] stood at 1.2.
Consider `O=C(Nc1nnc(-c2ccc(F)cc2)o1)c1cccc(F)c1`, for which, in data set [8], the pIC50 was 4.96. Besides, the viability at 1 h, 30 µM in data set [2] was 104%. For the same compound, in data set [3], the inhibition worked out at 35%.
As to `CCOc1cccc2cc(-c3nnc(NC(=O)c4ccccc4SC)o3)oc12`, the pIC50 in data set [8] and in data set [10] was 4.96 in each case. In addition, in data set [2], the viability at 1 h, 30 µM came out at 127%. The Ratio IC50 in [6] is 1.
Consider `COc1cc(C(=O)Nc2nnc(-c3ccc(F)cc3)o2)cc(C(F)(F)F)c1`, for which, in [2], the viability at 1 h, 30 µM came out at 108%. Further, in [10], the pIC50 was 4.54. In data set [6], the Ratio IC50 stood at 5.8.
